In EPA's CvTdb concentration-time database:

Key:
Rat [1] = assay: concentration in plasma after dosing; conditions: dosed: Perfluorohexane-1-sulphonic acid – potassium salt, 4 mg/kg, oral, Male, F344
Rat [2] = assay: concentration in brain after dosing; conditions: 6 h; dosed: Perfluorohexane-1-sulphonic acid – potassium salt; 16 mg/kg; oral; Female; F344
Rat [3] = assay: concentration in brain after dosing; conditions: 6 h; dosed: Perfluorohexane-1-sulphonic acid – potassium salt; 16 mg/kg; oral; Female; Harlan Sprague Dawley
Rat [4] = assay: concentration in liver after dosing; conditions: 12 h; dosed: Perfluorohexane-1-sulphonic acid – potassium salt; 16 mg/kg; oral; Female; F344
Rat [5] = assay: concentration in kidney after dosing; conditions: 48 h; dosed: Perfluorohexane-1-sulphonic acid – potassium salt; 16 mg/kg; oral; Female; Harlan Sprague Dawley
Rat [6] = assay: concentration in liver after dosing; conditions: 528 h; dosed: Perfluorohexane-1-sulphonic acid – potassium salt; 16 mg/kg; oral; Female; F344
Rat [7] = assay: concentration in kidney after dosing; conditions: 528 h; dosed: Perfluorohexane-1-sulphonic acid – potassium salt; 16 mg/kg; oral; Female; F344
Rat [8] = assay: concentration in plasma after dosing; conditions: dosed: Perfluorohexane-1-sulphonic acid – potassium salt, 4 mg/kg, oral, Male, F344; remark: listed apart in the source
Rat [9] = assay: concentration in kidney after dosing; conditions: 192 h; dosed: Perfluorohexane-1-sulphonic acid – potassium salt; 16 mg/kg; oral; Female; F344
Rat [10] = assay: concentration in kidney after dosing; conditions: dosed: Perfluorohexane-1-sulphonic acid – potassium salt, 16 mg/kg, oral
Rat [11] = assay: concentration in plasma after dosing; conditions: dosed: Pyridine, 5 mg/kg, iv, Male, F344
Rat [12] = assay: concentration in plasma after dosing; conditions: dosed: Pyridine, 5 mg/kg, iv, Male, F344; remark: listed apart in the source
Hamster = assay: concentration in plasma after dosing; conditions: dosed: 2,4-Dichlorophenoxyacetic acid, 8.0 mg/kg, iv, Male, Syrian Golden
Procedure, shortened: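 Concentration-versus-time or amount-versus-time points were compiled from published in vivo toxicokinetic studies and from two structured collections. The studies were found by PubMed searching, classifier screening and manual review. Points were mostly digitised from plot screenshots with WebPlotDigitizer, otherwise copied from tables, and kept in the reported units. Dose, route, subject details and medium were curated by hand from each paper, and sampling and analytical methods follow each source and were often unreported.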

Mouse [13] = assay: concentration in plasma after dosing; conditions: dosed: 2,4-Dichlorophenoxyacetic acid, 1.0 mg/kg, oral, Male, B6C3F1
Mouse [14] = assay: concentration in plasma after dosing; conditions: 0.25 h; dosed: 2-Hydroxy-4-methoxybenzophenone; 500 mg/kg; oral; Female; B6C3F1
Mouse [15] = assay: concentration in plasma after dosing; conditions: dosed: 2-Hydroxy-4-methoxybenzophenone, 100 mg/kg, oral, Male, B6C3F1
Mouse [16] = assay: concentration in plasma after dosing; conditions: 3 h; dosed: 2-Hydroxy-4-methoxybenzophenone; 250 mg/kg; oral; Male; B6C3F1
Mouse [17] = assay: concentration in plasma after dosing; conditions: 10 min; dosed: 2-Hydroxy-4-methoxybenzophenone; 250 mg/kg; oral; Male; B6C3F1
Rat [18] = assay: concentration in plasma after dosing; conditions: 5 min; dosed: alpha-Thujone; 25 mg/kg; oral; Male; Harlan Sprague Dawley
Rat [19] = assay: concentration in plasma after dosing; conditions: 0.25 h; dosed: Primidone; 30 mg/kg; oral; Male; F344
Rat [20] = assay: concentration in plasma after dosing; conditions: 12 h; dosed: Primidone; 80 mg/kg; oral; Female; Harlan Sprague-Dawley
Rat [21] = assay: concentration in plasma after dosing; conditions: 9 h; dosed: Primidone; 80 mg/kg; oral; Male; F344

O=S(=O)([O-])C(F)(F)C(F)(F)C(F)(F)C(F)(F)C(F)(F)C(F)(F)F.[K+] [Perfluorohexane-1-sulphonic acid – potassium salt]
concentration in plasma [ng/mL]
Conditions	0.25 h	3 h	6 h	24 h	528 h	1200 h
Rat [1]	–	28000	–	31600	–	3240
Rat [8]	6180	–	68100	–	13900	–

Conditions	concentration in brain [ng/g]	concentration in kidney [ng/g]	concentration in liver [ng/g]
Rat [2]	1520	–	–
Rat [3]	1090	–	–
Rat [4]	–	–	70300
Rat [5]	–	12000	–
Rat [6]	–	–	20900
Rat [7]	–	8530	–
Rat [9]	–	16700	–

concentration in kidney [ng/g], Rat [10]
Conditions	3 h	6 h	12 h	24 h	48 h	96 h	192 h	528 h	1200 h
Female, F344	29100	37500	41400	38500	–	–	16300	12700	–
Female, Harlan Sprague Dawley	29000	39200	26200	17200	7840	5860	2010	–	–
Male, Harlan Sprague Dawley	–	–	–	–	–	–	–	–	5590

c1ccncc1 [Pyridine]
concentration in plasma [ng/mL]
Conditions	0.05 h	0.25 h	4 h	6 h
Rat [11]	4210	–	2060	–
Rat [12]	–	3670	–	1390

O=C(O)COc1ccc(Cl)cc1Cl [2,4-Dichlorophenoxyacetic acid]
concentration in plasma [ng/mL]
Conditions	Hamster	Mouse [13]
0.25 h	–	1400
0.5 h	–	1920
1.5 h	327	–
2 h	159	531
2.5 min	127000	1660
3 h	–	476
4 h	–	200
5 min	68500	3440
10 h	–	734
10 min	43200	2340
20 min	15900	–
40 min	2690	–

O=C(c1ccccc1)c1ccc(O)cc1O [2,4-Dihydroxybenzophenone]
Conditions	concentration in plasma [ng/mL]
Mouse [14]	2690
Mouse [16]	371
Mouse [17]	392

Mouse [15]
Conditions	concentration in plasma [ng/mL]
0.25 h	433
2 h	177
2.5 min	185
3 h	119
10 min	301

CC(C)[C@]12CC(=O)[C@H](C)[C@H]1C2 [alpha-Thujone]
Conditions	concentration in plasma [ng/mL]
Rat [18]	570

CCC1(c2ccccc2)C(=O)NCNC1=O [Primidone]
Conditions	concentration in plasma [ng/mL]
Rat [19]	8900
Rat [20]	1400
Rat [21]	3000
